Laboratory results taken from ChEMBL document CHEMBL4308913, “In silico, NMR and pharmacological evaluation of an hydroxyoxindole cholinesterase inhibitor” (Bioorg Med Chem, 2019).
Active and inactive are the calls of the source. No cut-off for these calls is given here.

How the values were obtained:
Cholinesterase [1] = target: T1, Cholinesterase (Equus caballus, UniProt P81908); assay: Inhibition of equine serum BuChE after 15 mins
Acetylcholinesterase [2] = target: Acetylcholinesterase (Electrophorus electricus, UniProt O42275); assay: Inhibition of electrophorus electricus AChE
Chain of Acetylcholinesterase (Electrophorus electricus, UniProt O42275) (O42275 whole entry): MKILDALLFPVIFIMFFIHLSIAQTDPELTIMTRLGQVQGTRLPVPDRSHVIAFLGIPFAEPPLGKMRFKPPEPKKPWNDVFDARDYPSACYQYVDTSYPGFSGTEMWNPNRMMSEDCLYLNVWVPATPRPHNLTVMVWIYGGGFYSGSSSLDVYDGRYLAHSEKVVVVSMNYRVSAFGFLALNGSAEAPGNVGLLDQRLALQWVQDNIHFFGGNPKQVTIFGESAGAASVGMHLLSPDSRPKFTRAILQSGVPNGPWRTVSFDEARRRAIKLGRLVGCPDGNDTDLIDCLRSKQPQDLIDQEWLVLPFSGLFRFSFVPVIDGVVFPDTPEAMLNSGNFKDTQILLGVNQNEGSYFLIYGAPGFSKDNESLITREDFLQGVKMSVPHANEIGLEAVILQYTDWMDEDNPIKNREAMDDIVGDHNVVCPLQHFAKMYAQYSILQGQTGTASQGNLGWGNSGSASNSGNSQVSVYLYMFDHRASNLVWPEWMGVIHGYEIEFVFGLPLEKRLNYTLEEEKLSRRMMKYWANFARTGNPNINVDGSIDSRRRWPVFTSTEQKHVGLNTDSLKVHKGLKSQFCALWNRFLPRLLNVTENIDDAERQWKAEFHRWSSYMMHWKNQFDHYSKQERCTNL

Artemia salina [3] = assay: Toxicity against Artemia salina larvae assessed as larval mortality after 24 hrs; type: organism-based; conditions: in vivo
How it was run: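 A. salina nauplii were run per the Artoxkit M protocol: samples in saline were diluted 1:10 into saline medium, 10 larvae per well. Plates were held 24 h at 25 °C, and dead nauplii were counted by stereomicroscope. There were nine repeats per concentration, and LC50 came from dose-response. Negative controls were saline with and without 5% DMSO; potassium dichromate positive control ran 3.125–150 μg mL-1.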

Artemia salina [4] = assay: Toxicity against Artemia salina larvae assessed as larval mortality at 100 ug/mL after 24 hrs relative to control; type: organism-based; conditions: in vivo
Mus musculus = assay: In vivo inhibition of BuChE in Swiss mouse liver at 3 to 6 mg/kg, iv by Ellman's assay; type: functional, organism-based
[5] = Toxicity against Artemia salina larvae assessed as larval mortality at 1000 ug/mL after 24 hrs relative to control; type: organism-based; conditions: in vivo, at 1000 µg/mL
[6] = Acute toxicity in iv dosed Swiss mouse; conditions: in vivo
Cholinesterase [7] = target: T1, Cholinesterase; assay: Inhibition of equine serum BuChE
[8] = Acute oral toxicity in Swiss mouse by OECD up and down test guideline method; conditions: in vivo
Cholinesterase [9] = target: T1, Cholinesterase; assay: Reversible competitive inhibition of equine BuChE by Lineweaver-burk plot analysis
Acetylcholinesterase [10] = target: T2, Acetylcholinesterase (Mus musculus, UniProt P21836); assay: Inhibition of AChE in Swiss mouse liver homogenate using acetylthiocholine iodide as substrate by Ellman's assay
T2 sequence (P21836 whole entry): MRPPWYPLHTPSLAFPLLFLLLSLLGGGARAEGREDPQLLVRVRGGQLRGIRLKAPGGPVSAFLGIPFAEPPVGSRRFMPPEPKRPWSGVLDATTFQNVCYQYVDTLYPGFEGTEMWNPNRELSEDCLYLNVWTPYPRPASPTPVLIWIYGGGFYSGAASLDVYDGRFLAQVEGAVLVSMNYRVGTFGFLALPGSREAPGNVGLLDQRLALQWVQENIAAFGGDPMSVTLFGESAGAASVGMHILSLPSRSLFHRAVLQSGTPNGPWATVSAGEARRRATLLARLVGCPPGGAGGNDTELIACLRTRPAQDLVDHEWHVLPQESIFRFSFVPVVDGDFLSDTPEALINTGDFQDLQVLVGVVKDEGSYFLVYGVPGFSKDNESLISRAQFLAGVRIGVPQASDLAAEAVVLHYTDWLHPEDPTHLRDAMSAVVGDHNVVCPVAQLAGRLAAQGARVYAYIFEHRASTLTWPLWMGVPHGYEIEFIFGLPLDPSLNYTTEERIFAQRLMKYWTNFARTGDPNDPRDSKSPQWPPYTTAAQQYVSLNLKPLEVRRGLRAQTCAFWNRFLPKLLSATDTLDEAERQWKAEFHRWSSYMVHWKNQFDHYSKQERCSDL

Cholinesterase [11] = target: Cholinesterase (Mus musculus, UniProt Q03311); assay: Inhibition of BuChE in Swiss mouse liver homogenate by Ellman's assay; type: tissue-based
Chain of Cholinesterase (Mus musculus, UniProt Q03311) (Q03311 whole entry): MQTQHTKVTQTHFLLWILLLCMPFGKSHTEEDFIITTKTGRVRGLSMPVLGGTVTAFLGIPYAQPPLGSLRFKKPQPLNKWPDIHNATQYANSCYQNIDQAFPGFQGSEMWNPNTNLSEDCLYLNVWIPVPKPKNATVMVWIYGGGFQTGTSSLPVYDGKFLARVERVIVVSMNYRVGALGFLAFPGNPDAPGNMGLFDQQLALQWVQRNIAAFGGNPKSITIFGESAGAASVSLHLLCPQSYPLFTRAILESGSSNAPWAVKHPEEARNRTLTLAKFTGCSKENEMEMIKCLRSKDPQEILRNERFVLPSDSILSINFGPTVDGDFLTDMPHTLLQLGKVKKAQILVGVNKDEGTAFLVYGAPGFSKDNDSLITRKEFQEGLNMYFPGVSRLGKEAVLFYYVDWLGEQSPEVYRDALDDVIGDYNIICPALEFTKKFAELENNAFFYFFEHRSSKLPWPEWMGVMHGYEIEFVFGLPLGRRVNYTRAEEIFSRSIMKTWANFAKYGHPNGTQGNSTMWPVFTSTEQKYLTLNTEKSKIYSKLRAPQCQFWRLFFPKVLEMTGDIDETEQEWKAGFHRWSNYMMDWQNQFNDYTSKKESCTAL
How it was run: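 Swiss mouse livers from 8-week-old males were washed in ice-cold 0.2 M potassium phosphate, pH 7.6, then homogenized 1:10 w/v in 0.1 M phosphate, pH 7.6. Homogenates were spun at 1000 g, 4 °C, 15 min. Compounds were made up in 0.2 M phosphate, pH 7.6. Activity was read by modified Ellman's method, with protein by Lowry. IC50 came from dose-response, triplicate means ± SD.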

[12] = target: Cholinesterase (Equus caballus) (UniProt P81908); assay: Competitive inhibition of equine BuChE by Cornish-Bowden analysis
Chain of Cholinesterase (Equus caballus) (P81908 whole entry): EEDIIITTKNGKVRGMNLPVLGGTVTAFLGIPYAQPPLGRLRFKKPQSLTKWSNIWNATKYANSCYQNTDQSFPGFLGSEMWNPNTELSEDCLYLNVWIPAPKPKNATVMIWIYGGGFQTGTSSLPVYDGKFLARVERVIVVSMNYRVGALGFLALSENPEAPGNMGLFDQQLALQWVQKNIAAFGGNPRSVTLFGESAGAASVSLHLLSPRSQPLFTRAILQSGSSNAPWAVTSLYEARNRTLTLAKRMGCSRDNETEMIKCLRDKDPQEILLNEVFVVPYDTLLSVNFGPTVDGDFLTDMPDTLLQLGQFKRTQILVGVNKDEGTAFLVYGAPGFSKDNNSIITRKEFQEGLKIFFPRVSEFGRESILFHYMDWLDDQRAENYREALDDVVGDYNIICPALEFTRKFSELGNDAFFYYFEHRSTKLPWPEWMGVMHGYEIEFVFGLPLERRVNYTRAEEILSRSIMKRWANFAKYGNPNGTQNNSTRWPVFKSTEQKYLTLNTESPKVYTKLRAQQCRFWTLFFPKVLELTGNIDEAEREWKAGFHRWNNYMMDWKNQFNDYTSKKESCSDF

T1 sequence (P81908 whole entry): as above

| Compound | IC50 (Acetylcholinesterase [2]) [µM] | inhibition (Mus musculus) | mortality at 24 h, 1000 ug/mL [5] [%] | IC50 (Cholinesterase [7]) [µM] | other results |
| --- | --- | --- | --- | --- | --- |
| O=C1N(CC2CCN(Cc3ccccc3)CC2)c2ccccc2C1(O)c1ccccc1 (racemic) | 193 | – | – | – | IC50 (Cholinesterase [1]): 6.61 µM |
| POTASSIUM DICHROMATE | – | – | – | – | LC50 (Artemia salina [3]): 15.04 mg/L; Activity (Artemia salina [4]): 100% |
| COc1cc2c(cc1OC)C(=O)C(CC1CCN(Cc3ccccc3)CC1)C2 (stereo not drawn) [DONEPEZIL] | – | Active | 26 | – | LD50 [6]: 3.7 mg/kg |
| Cl.O=C1N(CC2CCNCC2)c2ccccc2C1(O)c1ccccc1 (racemic) | 500 | Active | 5 | 18.3 | LD50 [8]: 100 mg/kg; Ki (Cholinesterase [9]): 41 µM; IC50 (Acetylcholinesterase [10]): 565 µM; IC50 (Cholinesterase [11]): 435 µM; inhibition [12]: Active |
| O=C1N(Cc2ccccc2)c2ccccc2C1(O)c1ccccc1 (racemic) | 237 | – | – | 7.41 | – |
